Active and inactive are the calls of the source.
Columns and labels:
[1] = biological target: Butyrylcholinesterase (Rattus norvegicus) (UniProt Q9JKC1); experiment: Inhibition of rat serum BuChE using butyrylthiocholine iodide as substrate at 50 uM after 15 mins by Ellman's method
How it was run: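 Modified Ellman assay in phosphate buffer pH 7.4. Enzyme sources: AChE from 5% rat cortex homogenate, preincubated 5 min with iso-OMPA to block BuChE; BuChE from 25% rat serum. Substrates were acetylthiocholine or butyrylthiocholine iodide. Compounds incubated 15 min at 37 °C, then DTNB added; A405 read. IC50 derived; triplicate, 3 independent experiments; "no active" means under 5% inhibition at 50 µM.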

Acetylcholinesterase [2] = biological target: T1, Acetylcholinesterase (Rattus norvegicus, UniProt P37136); experiment: Inhibition of rat cortex homogenate AchE using acetylthiocholine iodide as substrate after 15 mins by Ellman's method
T1 sequence (P37136 whole entry): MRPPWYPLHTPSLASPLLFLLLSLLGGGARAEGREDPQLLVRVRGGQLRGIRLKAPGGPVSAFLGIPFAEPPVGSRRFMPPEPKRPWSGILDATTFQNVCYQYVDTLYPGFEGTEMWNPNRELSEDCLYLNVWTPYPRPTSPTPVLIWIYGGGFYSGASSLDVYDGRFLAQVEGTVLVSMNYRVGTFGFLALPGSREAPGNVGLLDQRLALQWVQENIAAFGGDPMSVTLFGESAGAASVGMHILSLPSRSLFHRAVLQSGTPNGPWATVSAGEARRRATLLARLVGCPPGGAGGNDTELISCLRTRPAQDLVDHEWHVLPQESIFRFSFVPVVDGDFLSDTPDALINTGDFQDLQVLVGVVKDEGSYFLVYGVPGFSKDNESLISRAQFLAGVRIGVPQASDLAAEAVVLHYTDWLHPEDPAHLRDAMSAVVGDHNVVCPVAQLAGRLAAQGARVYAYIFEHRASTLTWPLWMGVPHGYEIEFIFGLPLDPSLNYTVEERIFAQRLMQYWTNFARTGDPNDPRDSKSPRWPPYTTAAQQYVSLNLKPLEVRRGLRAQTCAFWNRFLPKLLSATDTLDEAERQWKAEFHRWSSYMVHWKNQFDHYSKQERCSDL

[3] = Antioxidant activity assessed as trolox equivalent of APPH-induced radical scavenging activity at 1 to 10 uM preincubated for 15 mins followed by AAPH challenge measured every minute for 90 minutes by ORAC fluorescence assay; assay type: functional
How it was run: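 ORAC-FL in phosphate buffer pH 7.4. Samples (1–10 µM) preincubated with fluorescein (150 nM final) 15 min at 37 °C, then AAPH (12 mM final) added. Fluorescence (ex 485/em 535 nm) read each minute for 90 min. Net AUC over blank converted to Trolox equivalents using a 1–8 µM Trolox curve. Duplicates, at least 3 independent assays.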

[4] = biological target: Amyloid-beta precursor protein (Homo sapiens) (UniProt P05067); experiment: Inhibition of Cu2+-induced amyloid beta (1 to 42) (unknown origin) aggregation at 25 uM after 24 hrs by thioflavin T fluorescence method
How it was run: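 Aβ1-42 (25 µM final, HFIP-pretreated) with an equimolar amount of Cu2+ (25 µM) in HEPES pH 6.6 with 150 mM NaCl. Incubated with or without compound (10–35 µM final) 24 h at 37 °C. ThT in glycine-NaOH pH 8.5 added, fluorescence ex 446/em 490 nm. DMSO 12.5% final. Percent inhibition relative to no-inhibitor wells; triplicate, mean of 3 independent experiments.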

[5] = biological target: Amyloid-beta precursor protein (Homo sapiens) (UniProt P05067); experiment: Induction of amyloid beta (1 to 42) (unknown origin) disaggregation assessed as reduction of Cu2+-induced amyloid beta fibril formation at 25 uM after 24 hrs by thioflavin T fluorescence method; design: scale not given: the % may be the effect or the level left
How it was run: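 Aβ1-42 (25 µM final, HFIP-pretreated) and Cu2+ (25 µM) in HEPES pH 6.6 with 150 mM NaCl, incubated 24 h at 37 °C. Test compound (25 µM final) then added for a further 24 h at 37 °C, wells sealed. Read by ThT in glycine-NaOH pH 8.5 (ex 446/em 490 nm). DMSO 12.5% final; triplicate.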

Mus musculus [6] = experiment: Cognition enhancing effect against scopolamine-induced memory deficit in po dosed Kunming mouse assessed as increase in latency time administered 1 hr before training followed by scopolamine challenge for 7 days measured after 24 hrs by step-down passive avoidance test; assay type: functional, organism-based
How it was run: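 Kunming mice, six weeks old, 18–22 g, either sex, n=10 per group. Oral dosing at 2, 6, 18 or 3, 9, 27 mg/kg in vegetable oil, 1 h before training; vehicle as negative control. Scopolamine (3 mg/kg i.p., in saline) given 30 min later. Behavioural testing after 7 days of treatment. Step-down training used a 0.5 mA, 2 s foot shock. Latency measured 24 h later, cut-off 300 s; mean ± SEM.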

Acetylcholinesterase [7] = biological target: Acetylcholinesterase (Electrophorus electricus, UniProt O42275); experiment: Inhibition of electric eel AchE using acetylthiocholine iodide as substrate after 15 mins by Ellman's method
[8] = biological target: Amyloid-beta precursor protein (Homo sapiens) (UniProt P05067); experiment: Inhibition of self-induced amyloid beta (1 to 42) (unknown origin) aggregation at 25 uM after 24 hrs by thioflavin T fluorescence method
How it was run: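 HFIP-pretreated Aβ1-42 (25 µM final) incubated with compound (10–50 µM) in 50 mM phosphate pH 7.4 for 24 h at 37 °C, wells sealed. ThT in glycine-NaOH pH 8.5 added; fluorescence ex 446/em 490 nm. DMSO 12.5% final. Percent inhibition relative to peptide without inhibitor; triplicate, mean of 3 independent experiments.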

Acetylcholinesterase [9] = biological target: Acetylcholinesterase (Homo sapiens, UniProt P22303); experiment: Inhibition of human erythrocytes AchE using acetylthiocholine iodide as substrate after 15 mins by Ellman's method
Mus musculus [10] = experiment: Cognition enhancing effect against scopolamine-induced memory deficit in Kunming mouse assessed as increase in latency time at 5 mg/kg, po administered 1 hr before training followed by scopolamine challenge for 7 days measured after 24 hrs by step-down passive avoidance test; assay type: functional, organism-based; design: dose 5 mg/kg
How it was run: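 Kunming mice (18–22 g, six weeks old, either sex), 10 per group. Drug in vegetable oil given orally 1 h before training, with scopolamine (3 mg/kg i.p., in 0.9% saline) 30 min later. Behavioural testing one day after 7 days of treatment. Training: 0.5 mA, 2 s foot shock on stepping down from a block. Step-down latency measured 24 h later, 300 s cut-off. Mean ± SEM.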

Chain of Acetylcholinesterase (Electrophorus electricus, UniProt O42275) (O42275 whole entry): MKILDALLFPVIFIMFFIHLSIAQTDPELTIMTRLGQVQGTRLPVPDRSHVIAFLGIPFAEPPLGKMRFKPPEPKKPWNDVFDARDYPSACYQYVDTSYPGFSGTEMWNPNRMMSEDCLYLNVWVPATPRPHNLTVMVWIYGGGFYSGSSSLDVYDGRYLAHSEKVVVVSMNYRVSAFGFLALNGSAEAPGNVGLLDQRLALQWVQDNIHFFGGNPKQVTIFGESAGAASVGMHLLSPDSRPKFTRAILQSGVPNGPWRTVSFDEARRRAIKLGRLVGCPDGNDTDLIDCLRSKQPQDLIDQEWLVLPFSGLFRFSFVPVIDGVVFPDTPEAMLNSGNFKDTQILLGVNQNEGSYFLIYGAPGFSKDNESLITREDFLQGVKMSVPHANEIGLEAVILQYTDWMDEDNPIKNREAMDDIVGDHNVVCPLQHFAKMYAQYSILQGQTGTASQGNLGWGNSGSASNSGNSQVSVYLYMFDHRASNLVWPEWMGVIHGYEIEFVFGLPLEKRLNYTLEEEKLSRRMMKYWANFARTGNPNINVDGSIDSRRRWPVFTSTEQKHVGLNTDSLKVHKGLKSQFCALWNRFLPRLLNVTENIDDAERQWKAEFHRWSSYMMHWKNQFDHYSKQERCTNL
Chain of Butyrylcholinesterase (Rattus norvegicus) (Q9JKC1 as listed by the source): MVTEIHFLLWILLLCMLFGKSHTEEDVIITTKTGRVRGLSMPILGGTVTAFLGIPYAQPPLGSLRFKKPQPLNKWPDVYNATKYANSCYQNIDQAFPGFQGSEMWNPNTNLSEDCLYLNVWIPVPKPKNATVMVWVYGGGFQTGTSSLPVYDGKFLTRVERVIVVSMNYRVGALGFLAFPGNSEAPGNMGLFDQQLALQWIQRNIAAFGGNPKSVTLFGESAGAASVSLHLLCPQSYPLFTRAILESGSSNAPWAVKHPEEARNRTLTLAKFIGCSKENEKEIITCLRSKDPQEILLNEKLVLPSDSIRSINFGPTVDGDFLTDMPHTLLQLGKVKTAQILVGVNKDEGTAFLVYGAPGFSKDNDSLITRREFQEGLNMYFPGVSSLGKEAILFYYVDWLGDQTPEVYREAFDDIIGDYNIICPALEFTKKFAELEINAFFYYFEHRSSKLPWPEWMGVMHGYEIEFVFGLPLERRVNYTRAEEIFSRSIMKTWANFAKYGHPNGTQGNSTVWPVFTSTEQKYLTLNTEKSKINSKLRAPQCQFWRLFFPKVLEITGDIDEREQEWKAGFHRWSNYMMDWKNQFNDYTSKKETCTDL
Chain of Amyloid-beta precursor protein (Homo sapiens) (P05067 whole entry): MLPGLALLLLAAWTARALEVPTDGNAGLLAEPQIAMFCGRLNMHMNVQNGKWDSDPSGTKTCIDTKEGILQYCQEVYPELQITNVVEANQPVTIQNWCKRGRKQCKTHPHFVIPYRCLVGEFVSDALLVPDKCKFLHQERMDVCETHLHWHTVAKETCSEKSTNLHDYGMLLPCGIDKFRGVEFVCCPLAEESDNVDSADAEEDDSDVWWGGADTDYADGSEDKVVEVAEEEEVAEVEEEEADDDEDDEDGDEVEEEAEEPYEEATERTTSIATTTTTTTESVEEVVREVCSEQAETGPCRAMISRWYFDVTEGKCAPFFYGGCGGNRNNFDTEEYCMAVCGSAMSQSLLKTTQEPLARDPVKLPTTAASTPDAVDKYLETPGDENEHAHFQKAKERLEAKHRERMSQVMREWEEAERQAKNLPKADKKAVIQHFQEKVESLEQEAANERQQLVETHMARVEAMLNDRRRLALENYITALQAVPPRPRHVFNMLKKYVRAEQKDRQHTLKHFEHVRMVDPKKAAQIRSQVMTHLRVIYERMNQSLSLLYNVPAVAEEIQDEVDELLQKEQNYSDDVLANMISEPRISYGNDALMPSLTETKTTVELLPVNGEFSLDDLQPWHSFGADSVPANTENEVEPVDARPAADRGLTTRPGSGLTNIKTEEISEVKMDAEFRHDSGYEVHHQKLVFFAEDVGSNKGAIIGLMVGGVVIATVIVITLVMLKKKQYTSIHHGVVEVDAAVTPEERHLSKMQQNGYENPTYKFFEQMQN
Chain of Acetylcholinesterase (Homo sapiens, UniProt P22303) (P22303 whole entry): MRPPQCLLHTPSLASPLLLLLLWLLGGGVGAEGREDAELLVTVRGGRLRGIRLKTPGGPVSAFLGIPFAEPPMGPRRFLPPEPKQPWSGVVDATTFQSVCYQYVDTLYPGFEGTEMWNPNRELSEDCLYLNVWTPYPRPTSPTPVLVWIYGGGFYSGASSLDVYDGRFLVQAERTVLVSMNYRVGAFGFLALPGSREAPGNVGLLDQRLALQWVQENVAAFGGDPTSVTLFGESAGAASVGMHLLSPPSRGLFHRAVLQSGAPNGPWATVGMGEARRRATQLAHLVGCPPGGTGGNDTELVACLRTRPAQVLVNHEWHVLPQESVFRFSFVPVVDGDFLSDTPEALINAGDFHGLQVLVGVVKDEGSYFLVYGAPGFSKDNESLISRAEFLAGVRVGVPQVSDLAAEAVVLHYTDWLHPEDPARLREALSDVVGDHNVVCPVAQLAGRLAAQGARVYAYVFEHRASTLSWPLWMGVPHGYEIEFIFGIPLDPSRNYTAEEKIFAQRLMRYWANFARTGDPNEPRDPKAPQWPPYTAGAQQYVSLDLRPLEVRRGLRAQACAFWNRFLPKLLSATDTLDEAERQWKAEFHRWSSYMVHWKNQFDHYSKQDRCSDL

SMILES | inhibition [1] [%] | IC50 (Acetylcholinesterase [2]) [µM] | Activity [3] | also measured
CN(CCCOc1ccc(-c2coc3cc(O)cc(O)c3c2=O)cc1)Cc1ccccc1 | < 5 | 49.3 | 0.46 | –
CCN(CCCOc1cc(O)c2c(=O)c(-c3ccc(O)cc3)coc2c1)Cc1ccccc1OC | < 5 | 0.47 | 1.02 | –
CCN(CCCCOc1cc(O)c2c(=O)c(-c3ccc(O)cc3)coc2c1)Cc1ccccc1 | 10.4 | 2.42 | 2.4 | –
COc1ccccc1CN(C)CCCCCCOc1ccc(-c2coc3cc(O)cc(O)c3c2=O)cc1 | < 5 | 5.62 | 0.4 | –
CN(CCCCOc1ccc(-c2coc3cc(O)cc(O)c3c2=O)cc1)Cc1ccccc1 | 10.8 | 3.79 | 0.32 | –
CN(CCCOc1cc(O)c2c(=O)c(-c3ccc(O)cc3)coc2c1)Cc1ccccc1 | 7.4 | 36.3 | 0.89 | –
CCN(CCCOc1ccc(-c2coc3cc(O)cc(O)c3c2=O)cc1)Cc1ccccc1 | 11.6 | 42.8 | 0.58 | –
CCN(CCCCCCOc1cc(O)c2c(=O)c(-c3ccc(O)cc3)coc2c1)Cc1ccccc1 | < 5 | 0.35 | 1.2 | inhibition [4]: 72.1%; Activity [5]: 36.1%; Activity (Mus musculus [6]): Dose-dependent effect; IC50 (Acetylcholinesterase [7]): 4.98 µM; inhibition [8]: 34.3%; IC50 (Acetylcholinesterase [9]): 5.8 µM
CCN(CCCCOc1cc(O)c2c(=O)c(-c3ccc(O)cc3)coc2c1)Cc1ccccc1OC | 7.7 | 0.83 | 1.06 | –
CCN(CCCCCCOc1cc(O)c2c(=O)c(-c3ccc(O)cc3)coc2c1)Cc1ccccc1OC | < 5 | 0.53 | 0.56 | –
COc1cc(/C=C/C(=O)CC(=O)/C=C/c2ccc(O)c(OC)c2)ccc1O | – | – | – | inhibition [4]: 64%
CCN(CCCOc1ccc(-c2coc3cc(OCCCN(CC)Cc4ccccc4OC)cc(O)c3c2=O)cc1)Cc1ccccc1OC | 12.5 | 0.21 | 0.49 | IC50 (Acetylcholinesterase [7]): 0.16 µM
CCN(CCCCCCOc1ccc(-c2coc3cc(O)cc(O)c3c2=O)cc1)Cc1ccccc1 | < 5 | 38.4 | 0.29 | –
COc1ccccc1CN(C)CCCOc1ccc(-c2coc3cc(O)cc(O)c3c2=O)cc1 | < 5 | 37.4 | 0.62 | –
COc1ccccc1CN(C)CCCCOc1cc(O)c2c(=O)c(-c3ccc(O)cc3)coc2c1 | < 5 | 5.55 | 1.56 | –
CCN(CCCCOc1ccc(-c2coc3cc(O)cc(O)c3c2=O)cc1)Cc1ccccc1OC | 6.7 | 1.45 | 1.1 | inhibition [4]: 71.9%; Activity [5]: 39.2%; Activity (Mus musculus [6]): Dose-dependent effect; IC50 (Acetylcholinesterase [7]): 15.9 µM; inhibition [8]: 24.6%; IC50 (Acetylcholinesterase [9]): 3.88 µM
CCN(CCCCOc1ccc(-c2coc3cc(OCCCCN(CC)Cc4ccccc4)cc(O)c3c2=O)cc1)Cc1ccccc1 | 10.3 | 0.9 | 0.26 | –
CCN(CCCCCCOc1ccc(-c2coc3cc(O)cc(O)c3c2=O)cc1)Cc1ccccc1OC | < 5 | 1.69 | 0.38 | –
COc1ccccc1CN(C)CCCOc1cc(O)c2c(=O)c(-c3ccc(O)cc3)coc2c1 | < 5 | 13.5 | 1.05 | –
CN(CCCCCCOc1cc(O)c2c(=O)c(-c3ccc(O)cc3)coc2c1)Cc1ccccc1 | < 5 | 4.24 | 0.65 | –
CN(CCCCCCOc1ccc(-c2coc3cc(O)cc(O)c3c2=O)cc1)Cc1ccccc1 | 7.7 | 3.54 | 0.3 | –
CCN(CCCCCCOc1ccc(-c2coc3cc(OCCCCCCN(CC)Cc4ccccc4OC)cc(O)c3c2=O)cc1)Cc1ccccc1OC | 11.6 | 0.51 | 0.13 | IC50 (Acetylcholinesterase [7]): 3.79 µM
COc1ccccc1CN(C)CCCCCCOc1cc(O)c2c(=O)c(-c3ccc(O)cc3)coc2c1 | < 5 | 3.19 | 2.7 | –
CCN(CCCOc1ccc(-c2coc3cc(O)cc(O)c3c2=O)cc1)Cc1ccccc1OC | 17.6 | 16 | 0.64 | –
COc1cc2c(cc1OC)C(=O)C(CC1CCN(Cc3ccccc3)CC1)C2 (configuration not stated) | – | – | – | Activity (Mus musculus [10]): Active
CCN(CCCOc1cc(O)c2c(=O)c(-c3ccc(O)cc3)coc2c1)Cc1ccccc1 | 9.9 | 1.42 | 1.12 | –
CN(CCCCOc1cc(O)c2c(=O)c(-c3ccc(O)cc3)coc2c1)Cc1ccccc1 | 8.9 | 54.5 | 1 | –
COc1ccccc1CN(C)CCCCOc1ccc(-c2coc3cc(O)cc(O)c3c2=O)cc1 | 9.7 | 5.31 | 1.1 | –
CCN(CCCCOc1ccc(-c2coc3cc(O)cc(O)c3c2=O)cc1)Cc1ccccc1 | < 5 | 12.8 | 0.6 | –

Source: ChEMBL document CHEMBL3124932, “Design, synthesis and evaluation of genistein-O-alkylbenzylamines as potential multifunctional agents for the treatment of Alzheimer's disease” (Eur J Med Chem, 2014)
